Laboratory results as given in publication PMC4816258 (Clinical and Translational Gastroenterology, 2015).
Entries after “also recorded” stand apart in the source; their conditions may differ. Where no end group is shown, it is not given here.

Columns and labels:
[1] = system: human dysplastic colorectal polyps; conditions: FITC-labeled, confocal endomicroscopy; cited from earlier work
[2] = system: spontaneous colonic adenomas in CPC;Apc mice; experiment: in vivo near-infrared fluorescence endoscopy of colon in CPC; parameters: species or system mouse; conditions: for target-to-background ratio, flat lesions / target-to-background ratio, polyps: 1.5 ml, 5 min incubation; for target-to-background ratio, flat lesions: flat lesions n=15, 5 mice; for target-to-background ratio, polyps: polyps n=15, 5 mice; for T/B ratio (log2), flat lesions / T/B ratio (log2), polyps: mean±s.d., n=15
Method in brief: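 CPC;Apc mice (Cdx2-Cre, floxed Apc allele), n=5, aged 7–10 months, under 2–4% isoflurane in oxygen by nose cone. Colon rinsed with water under white light. Cy5.5-labeled peptides (100 μM) delivered topically through the endoscope channel and left 5 min, then unbound peptide rinsed off. Imaging with small-animal NIR fluorescence endoscope; lesions excised for H&E. T/B ratios log-transformed; fold-change taken as anti-log of difference.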

[3] = system: human colonic dysplasia; experiment: binding of peptide and antibody to human colonic specimens, confocal microscopy
Method in brief: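 Human colonic biopsies from routine colonoscopy, frozen in OCT, cut at 10 μm. Sections incubated with 5 μM Cy5.5-labeled peptide in PBS for 10 min at RT, then rabbit anti-EGFR (1:1000) overnight at 4 °C and AF488 goat anti-rabbit (1:500) 1 h at RT. Sections fixed in 4% PFA and mounted with DAPI; confocal imaging at 20×. Mean intensity taken from three 30×30 μm² boxes within surface epithelium per specimen. Histology reviewed by GI pathologist.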

[4] = system: EGFR phosphorylation, Akt and Erk1/2 phosphorylation in HT29 cells; experiment: effect of peptide on cell signaling, western blot; assay type: cell-based, human; conditions: 5 and 100 μM, 10, 20 and 120 min
Method in brief: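 HT29 cells held in serum-free medium for 16 h, then exposed to Cy5.5-labeled peptide at 5 or 100 μM for 10, 20 or 120 min. EGF at 100 ng/ml for the same times served as reference. Cells lysed in RIPA with protease inhibitors, followed by SDS gel electrophoresis, PVDF transfer and chemiluminescent immunoblotting. Probes: EGFR, phospho-EGFR, AKT, phospho-AKT (S473), ERK1/2, phospho-ERK1/2 and tubulin.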

[5] = system: EGFR in HT29 cells (siCL vs siEGFR); experiment: siRNA knockdown of EGFR, confocal microscopy of peptide binding; assay type: cell-based, human; conditions: for intensity siCL vs siEGFR (in words): HT29, confocal; for binding/intensity in HT29 knockdown cells (siEGFR) / binding to control HT29 cells (siCL): confocal; for binding/intensity in HT29 knockdown cells (siEGFR): EGFR-targeting siRNA; for binding to control HT29 cells (siCL): nontargeting siRNA
Method in brief: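 HT29 cells, with penicillin–streptomycin omitted, transfected using DharmaFECT with EGFR-targeting or nontargeting pool siRNA. Cells incubated with Cy5.5-labeled test and control peptides, then fixed in 4% PFA or methanol. Stained with mouse anti-EGFR (1:1000) overnight at 4 °C, then AF488 goat anti-mouse (1:500) 1 h at RT. Mounted with DAPI; confocal imaging with 63× oil objective.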

[6] = system: SW620 cells; experiment: confocal fluorescence microscopy of peptide binding, SW620; assay type: cell-based, human; conditions: 5 μM peptide, 3 min at RT; SW620 low EGFR expression
Method in brief: (§1)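 HT29 cells kept in McCoy's medium; SW480 and SW620 cells in DMEM. All with 10% FBS and 1% penicillin–streptomycin at 37 °C, 5% CO2. ~10^3 cells grown on coverslips to ~80% confluence, washed in PBS and incubated with 5 μM Cy5.5-labeled test or control peptide for 3 min at RT. Cells washed, fixed in 4% PFA for 5 min and mounted with DAPI; confocal imaging with 63× oil objective. Intensities quantified from five cells in two independent images.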

[7] = system: SW480 cells; experiment: confocal fluorescence microscopy of peptide binding, SW480; assay type: cell-based, human; conditions: 5 μM peptide, 3 min at RT; SW480 medium EGFR expression
Method in brief: as §1

[8] = system: HT29 cells; experiment: confocal fluorescence microscopy of peptide binding, HT29; assay type: cell-based, human; conditions: 5 μM peptide, 3 min at RT; HT29 high EGFR expression
Method in brief: as §1

[9] = fluorescence spectra of Cy5.5-labeled peptides; assay type: physicochemical; conditions: 10 μM in PBS, λex=671 nm
[10] = system: dysplastic crypts in polyps; experiment: binding to dysplastic crypts in mouse polyp specimens, immunofluorescence; conditions: optimal cutting temperature-embedded mouse specimens
Method in brief: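 Mouse polypoid dysplasia frozen in OCT and cut at 10 μm. Sections stained with goat anti-mouse anti-EGFR (1:1000) plus AF488-labeled secondary antibody, washed in PBS, fixed in 4% PFA for 10 min and mounted with DAPI. Confocal microscopy used; adjacent sections stained with H&E.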

[11] = system: HT29 cells; experiment: apparent association time constant, flow cytometry; assay type: binding, human; conditions: from k, 5 μM QRH*-Cy5.5, 4 °C
Method in brief: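 HT29 cells detached with PBS-based dissociation buffer; ~10^5 cells incubated with 5 μM Cy5.5-labeled test peptide at 4 °C for intervals from 0 to 20 min. Cells washed in cold PBS, fixed in 4% PFA and analysed by flow cytometry. Median fluorescence taken as a ratio to cells without peptide at each time point. Rate constant k fitted to y(t)=Imax[1−exp(−kt)]. Six independent experiments.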

[12] = biological target: Epidermal growth factor receptor (EGFR) (human (endogenous in HT29, SW480, SW620), UniProt P00533 25-1210); experiment: immunostaining of cells or tissue
[13] = NIR endoscopy, topical 100 μM, 5 min
[14] = anti-log of difference in log-transformed data

Molecule	target-to-background ratio, flat lesions ([2]; topical 100 μM)	target-to-background ratio, polyps ([2]; topical 100 μM)	EGFR phosphorylation / downstream signaling [4]	fluorescence signal from flat lesions [2, 13]	fluorescence signal from polyp [2, 13]	T/B ratio (log2), flat lesions ([2]; topical 100 μM) [log2]	T/B ratio (log2), polyps ([2]; topical 100 μM) [log2]	intensity siCL vs siEGFR (in words) [5]	binding/intensity in HT29 knockdown cells (siEGFR) [5]	binding to control HT29 cells (siCL) [5]	peak emission [9] [nm]	other results
VRPMPLQ												detection of dysplastic colorectal polyps [1]: used to detect human dysplastic colorectal polyps in vivo with confocal endomicroscopy
QRHKPRE	2.7±0.7	4.0±1.7	No downstream signaling was observed; also recorded: lack of cytoplasmic signaling									mean fluorescence intensity, dysplasia compared with normal ([3]; 5 μM, 10 min at RT, dysplasia n=29, normal n=15): 19.4 fold
PEHKRRQ [PEH*-Cy5.5]				Minimal signal	Minimal signal	0.36±0.47	0.62±0.77	nonsignificant decrease	minimal binding	minimal binding	710	binding to cell surface (SW620) [6]: Minimal binding; binding to cell surface (SW480) [7]: Minimal binding; binding to cell surface (HT29) [8]: Minimal binding
QRHKPRE [QRH*-Cy5.5]	2.7±0.7	4.0±1.7	no evidence of either EGFR phosphorylation or downstream phosphorylation of Akt and Erk1/2	Several flat lesions are seen on fluorescence; also recorded: presence of flat lesions	increased intensity from the polyp in a heterogeneous pattern	1.39±0.34	1.90±0.60	significantly higher intensities for siCL-transfected HT29 cells	Reduced fluorescence intensity	bind strongly to the surface; also recorded: strong binding	710	signal from normal colonic mucosa [2, 13]: minimal background; mean fold difference of T/B ratio QRH*-Cy5.5 vs PEH*-Cy5.5, flat lesions [2, 14]: 2.05; mean fold difference of T/B ratio QRH*-Cy5.5 vs PEH*-Cy5.5, polyps [2, 14]: 2.43; difference in results between QRH*-Cy5.5 and PEH*-Cy5.5 (target-to-background) ([2]; topical 100 μM, 5 min): significant; area under ROC curve (AUC) ([3]; dysplasia vs normal, n=29 and 15): 0.94; binding to dysplastic crypts in polyps [10]: increased fluorescence intensity; time scale for binding [11]: 2.46 min
QRHKPREGGGSK(Cy5.5)-NH2 [QRH*-Cy5.5]												fold change of fluorescence intensity, siCL- vs. siEGFR-transfected cells [12]: 3.2 fold
